# Compound activity (PubChem)
# Only some compounds are listed: those with a hit (about 3.5% of all), similar ones and a draw of the others.
# APP 5'UTR act: activates APP 5'UTR luciferase reporter; SH-SY5Y APP 5'UTR luciferase reporter, luminescence; zero percent = DMSO vehicle wells; activation, % at 2 µM; 190,000 tested, 1% active; AID 1276;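 active = activation above a set limit, based on mean plus 3 SD of controls, cut at about 140% in these data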
# STAT1 act: STAT1 signaling activation; NIH 3T3 STAT1-luciferase reporter, IFN-gamma, luminescence; 100% = IFN-gamma alone, no compound; activation (% of control), % at 5.5 µM; 200,000 tested, 2.6% active; AID 932;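 active = activation above the screen-wide mean activation plus 3 SD, cut at about 130% in these data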;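 note: raw ratio to IFN-gamma control signal so 100% means no change and 0% no light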
# FLuc act counter: affects firefly luciferase, flagging false hits in luciferase stimulation screens | P08659 | ATPlite luciferase biochemical, luminescence, 10 min; 0 = ATP-free wells, 1 = DMSO control | AID 1027 | activation factor at 10 µM | 200,000 tested, under 10 active;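 active = luciferase activation factor, scaled between plate controls, of at least 2 with compound at 10 µM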
# Target sequence (P08659 whole entry, looked up): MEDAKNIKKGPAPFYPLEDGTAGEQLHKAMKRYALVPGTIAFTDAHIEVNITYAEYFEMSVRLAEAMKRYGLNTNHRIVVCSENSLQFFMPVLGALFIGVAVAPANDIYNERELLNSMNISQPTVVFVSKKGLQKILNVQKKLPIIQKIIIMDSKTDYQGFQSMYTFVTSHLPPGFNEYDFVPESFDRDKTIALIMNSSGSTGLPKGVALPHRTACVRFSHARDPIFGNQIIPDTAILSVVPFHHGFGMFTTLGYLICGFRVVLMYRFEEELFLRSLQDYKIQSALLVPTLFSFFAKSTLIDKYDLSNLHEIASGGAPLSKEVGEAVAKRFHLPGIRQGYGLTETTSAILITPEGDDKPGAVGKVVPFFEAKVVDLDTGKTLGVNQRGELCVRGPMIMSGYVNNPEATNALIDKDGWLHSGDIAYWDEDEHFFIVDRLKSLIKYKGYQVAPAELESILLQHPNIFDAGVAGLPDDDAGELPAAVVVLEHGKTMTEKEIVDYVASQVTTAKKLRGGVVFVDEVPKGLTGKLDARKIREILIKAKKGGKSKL
#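 Assay system: Luciferase/luciferin detection reagent, cell-free biochemical luciferase assay / Also added: ATP substrate / Schedule: 10 min at ambient temperature / Measured by: luminescence measurement of luciferase light output / Benchmarks: low control with PBS replacing ATP, high control enzyme plus ATP without compound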
# NF-kB expr up: raises NF-kB expression in human neuronal cells; NF-kB reporter expression; hits give high values; 190,000 tested, 1.6% active; AID 1239; fold change at 12.5 µM; in the data active = fold change above about 3.3
# Pf gamet viab: P. falciparum stage V gametocyte viability inhibition | P. falciparum stage V gametocytes, ATP luminescence, 24 h | inhibition, % at 10.9 µM | 150,000 tested, 0.065% active | AID 743093;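 active = inhibition above the mean plus 3 SD of compounds within the control limits, set per campaign, cut at about 38% in these data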;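 note: 0% = DMSO wells and 100% = medium only without gametocytes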
# FLuc inh counter: inhibits firefly luciferase, flagging false hits in luciferase inhibition screens. P08659. ATPLite firefly luciferase biochemical luminescence, 10 min. inhibition, % at 10 µM. 200,000 tested, 1.5% active. AID 1006;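 active = inhibition above about 50% when tested at 10 µM, limit read from the data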
# STAT1 act conf: confirmation of STAT1 signaling activators. shares compounds with STAT1 act. NIH 3T3 STAT1-luciferase reporter, IFN-gamma potentiation, luminescence; 100% = IFN-gamma EC80 alone, no compound. activation (% of control), % at 5.7 µM. 1,200 tested, 97% active;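 active = activation above a set limit carried over from the earlier primary STAT1 screen, cut at about 140% in these data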;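 note: simple ratio to median IFN-gamma plus DMSO wells so 0% means no light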
# NFkB act STAT1ct: NF-kappaB activation in STAT1 activator counter-screen; shares compounds with STAT1 act; HEK293T NF-kB luciferase reporter, TNF-alpha stimulated, luminescence; 100% = TNF-alpha with vehicle only; activation (% of control), % at 5.7 µM; 1,200 tested, 43% active; AID 1306;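 active = activation above the mean of solvent-only control wells plus 3 SD, set per campaign, cut at about 130% in these data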;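 note: TNF-alpha given at a submaximal dose yielding about 80% of full reporter signal; values are well signal over median control so 100% means no change and 0% no light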
# STAT3 act 2: activates human STAT3, counter-screen to STAT1 activators; shares compounds with STAT1 act; U3A cells STAT3-luciferase reporter, IL-6, luminescence; cells lack STAT1; 100 = IL-6 alone, no compound effect; activation (% of control), % at 5.7 µM; 1,200 tested, 46% active;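 active = activation above the solvent-only control well mean plus 3 SD, set per plate batch, cut at about 110% in these data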;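 note: 0% = no luminescence and 100% = median IL-6 plus DMSO wells; higher means more STAT3 reporter activation so hits are non-selective activators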
# An asterisk follows results filed as active; x = no result shown.
SMILES,APP 5'UTR act,STAT1 act,FLuc act counter,NF-kB expr up,Pf gamet viab,FLuc inh counter,STAT1 act conf,NFkB act STAT1ct,STAT3 act 2
CN(/N=C/c1ccncc1)c1cnc2ccccc2n1,181*,153*,0.4,3.7*,1,56*,195*,130,124*
O=c1[nH]c(=O)c2nc(-c3ccc(Cl)cc3)cnc2[nH]1,5,110,0.9,1.2,x,10,x,x,x
CCCC(=O)Nc1cccc(-c2nc3cc(C)c(C)cc3o2)c1,135,177*,0.6,3,-4,40,201*,128,107
Cc1cccn2c1nc(=S)n2C(=O)c1ccco1,147*,208*,0.1,1,4,85*,256*,176*,135*
Cc1cc(/C=C2/NC(=O)N(Cc3ccccc3F)C2=O)c(C)n1C(C)C,2,100,1,0.99,-7,2,x,x,x
CC1(C)Cc2c(sc(NC(=O)/C=C/C(=O)O)c2C#N)CO1,x,x,x,x,11,x,x,x,x
CC1CCc2sc(C(=O)OCC(=O)NC(C)C)cc2C1 (configuration not stated),9,100,1,x,5,2,x,x,x
CCN(CC)C(=O)c1nc[nH]c1C(=O)N(CC)CC,x,x,x,x,-9,x,x,x,x
CCOCC(=O)Nc1nc2ccccc2s1,24,128,0.9,1.9,x,12,x,x,x
O=C(CCC1CCCC1)N1CCN(C(=O)c2cccnc2)CC1,-2,100,1,1.1,2,4,x,x,x
Cc1ccc(-c2nc3cc(NC(=O)C(C)C)ccc3o2)cc1C,160*,195*,0.4,0.98,12,56*,272*,93,73
O=C(Nc1nc(-c2ccc(Oc3ccccc3)cc2)cs1)C1=COCCO1,5,94,1,1,3,-4,x,x,x
Cc1cnc(C(=O)NC(C)CCc2ccccc2)cn1 (configuration not stated),7,94,1,1.1,-11,-5,x,x,x
CCCc1cc2c(=O)c(-c3ccc4c(c3)OCCO4)coc2cc1OC(=O)c1ccco1,90,99,0.9,2.5,10,8,x,x,x
Cn1cc(NC(=O)OCc2ccc(Cl)cc2)c(C(F)(F)F)n1,7,178*,1,3.5*,-6,-4,165*,125,110
O=c1c2c(nc3cc(-c4ccc(Br)cc4)[nH]n13)CCCC2,174*,205*,0.4,3.3,x,58*,281*,151*,106
N#Cc1cccc(NCC(=O)Nc2ccc3c(c2)OCCO3)c1,190*,167*,0.3,6.8*,-14,65*,180*,125,115*
S=c1[nH]nc(COc2ccc(Cl)cc2Cl)n1-c1ccccc1,x,x,x,x,-25,x,x,x,x
O=S(=O)(Nc1nc2ccccc2nc1N1CCc2ccccc2C1)c1ccc(Br)cc1,64,158*,0.5,1.8,x,46,181*,85,133*
O=Cc1cc(-c2ccccc2)[nH]c1-c1ccccc1,x,x,x,x,24,x,x,x,x
c1ccc(-c2nc(-c3nccc4ccccc34)oc2-c2ccccc2)cc1,x,x,x,x,-3,x,x,x,x
c1ccc(-n2nnc(-c3cccnc3)n2)cc1,18,152*,0.8,2.4,8,25,165*,126,103
Cc1cc(/C=C2/C(=O)N(C)C(=S)N2C)ccc1N1CCCC1,118,175*,0.8,3.2,-5,16,168*,135*,146*
CC(C)(C)n1ncc2c(=O)n(CC(=O)NCCc3ccccc3)cnc21,15,94,1,1.6,x,-3,x,x,x
COc1ccc(/C=C/c2nc3ccccc3n2Cc2ccccc2OC)cc1,179*,154*,0.1,5.6*,-6,88*,166*,122,113*
SMILES,APP 5'UTR act,STAT1 act,FLuc act counter,NF-kB expr up,Pf gamet viab,FLuc inh counter,STAT1 act conf,NFkB act STAT1ct,STAT3 act 2
CCOC(=O)c1sc2nc(-c3ccccc3)ccc2c1N,174*,174*,0.2,2.2,-21,82*,272*,119,94
C=CCNc1nc(-c2ccc(Cl)cc2)cs1,166*,182*,0.6,7.5*,x,42,215*,141*,99
COc1ccc(-n2nc3cc(N)c(Br)cc3n2)cc1,x,x,x,x,-1,x,x,x,x
Cc1ccc(NC(=O)c2scc3c2CCCC3)cc1,195*,155*,0.2,9.5*,10,75*,252*,126,102
CC(=O)Nc1nc(-c2ccc3c(c2)OCO3)cs1,x,x,x,x,-3,x,x,x,x
Cc1ccc(C(=O)O)cc1NCc1ccncc1,x,x,x,x,3,x,x,x,x
Cc1cc(C(=O)COc2ccccc2C(N)=O)c(C)n1C1CC1,30,127,0.8,1.3,-6,18,x,x,x
O=C(Nc1ccc([N+](=O)[O-])cn1)c1cccnc1,x,x,x,x,18,x,x,x,x
COc1ccc(-c2nnc(SCC(=O)Nc3nncs3)o2)cc1,8,97,0.9,0.71,-17,14,x,x,x
CCOc1ccc(/C(C)=N/NC(=O)Cn2nc([N+](=O)[O-])cc2C)cc1,x,x,x,x,-6,x,x,x,x
C=CCN1C=CC(=C/C=C(/C#N)C(=O)OCC)C=C1,143*,175*,0.2,4.6*,x,82*,210*,133*,117*
Cc1ccnc(NC(=S)NC(=O)c2cccs2)c1,130,237*,0.1,3.7*,-14,87*,263*,166*,132*
Cc1cc(C)c2c(n1)nn1c(C3CC3)cc(C(F)(F)F)nc21,-1,101,x,x,-7,x,x,x,x
O=C(Nc1nnc(C23CC4CC(CC(C4)C2)C3)s1)c1ccco1,87,152*,0.7,0.94,x,28,190*,131,120*
N#C/C(=C\c1ccc(N2CCOCC2)cc1)c1ccccc1,208*,174*,0.6,2.5,x,42,226*,143*,108
O=C(Nc1ccc(NC(=O)c2cccs2)cn1)c1ccccc1,136*,153*,0.8,3.8*,x,17,201*,133,115*
Cc1ccc(-c2cn3nc(-c4ccccc4)c(-c4ccccc4)nc3n2)cc1,x,x,x,x,6,x,x,x,x
